Compound activity: PubChem BioAssay, several laboratories
MEKK2wt PB1 HTS: modulators of MEK5 binding to wildtype MEKK2, primary screen, biochemical, multiplex bead flow cytometry, Alexa488-MEK5. hit rate 1.1% among 290,000. AID 1531, 2009. Mitogen-activated protein kinase kinase kinase 2 (Homo sapiens), Q9Y2U5. Alexa488-MEK5 binding to MEKK2 WT; actives lie on both sides. binding response (% of control), % at 10 µM; in the data active = binding response below about 67% or above about 130%; inconclusive = no clear call, values can overlap the other calls; inactive = in between
UCH37 DUB inh: inhibitors of human UCH37 deubiquitinase, primary screen, biochemical, Ub-AMC cleavage, fluorescence | inhibition, % (concentration not given with the values) | Ubiquitin carboxyl-terminal hydrolase isozyme L5 (Homo sapiens), Q9Y5K5 | purified proteasome/UCH37 | hit rate 0.33% among 330,000;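 active = mean inhibition over replicate wells above about 20%, limit read from the data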
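system = Proteasome-associated human UCH37 deubiquitinase | amount = 0.15 nM proteasome as dispensed | medium = pH 7.4 Tris-HCl (50 mM) with ovalbumin, ATP-MgCl2, DTT | incubation = 30 min preincubation with enzyme, 25 min cleavage at room temperature | detection = AMC fluorescence 355/460 nm | read-out basis = percent inhibition | controls = no-proteasome and no-compound wells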
T cell modulator: modulators of CD8 T cell-vesicle binding, primary screen, mouse 2C CD8+ T cells, flow cytometry; response (vesicle binding), % at 7 µM; 2C CD8+ T cell-vesicle binding; stronger effect = lower value; hit rate 0.068% among 330,000;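 active = response, share of CD8 T cells binding vesicles, and their 90th percentile fluorescence all below set limits, cut at about 80% in these data, passing the limit was not always enough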;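 note: values below 100% mean blocked vesicle binding to the CD8+ T cells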
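Benchmarks: naked versus QL9-loaded vesicles / Assay system: purified 2C TCR transgenic mouse naive CD8+ T cells / Technique: high-throughput flow cytometry with anti-B7-1 and anti-CD8 staining / Timing: Cell–vesicle co-incubation 1.5 h at 37 °C, staining 20 min on ice / Read-out: percent CD8+ FL2 mean versus row control / Probe or stimulus: QL9-loaded Drosophila micro-vesicles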
MEKK3 PB1 HTS: modulators of MEKK3-MEK5 PB1 binding, primary screen, biochemical, wildtype MEKK3, multiplex bead flow cytometry, Alexa488-MEK5. Mitogen-activated protein kinase kinase kinase 3 (Homo sapiens), Q99759. bead-based flow cytometry, Alexa488-MEK5 binding to MEKK3; actives lie on both sides; 0 = blocked by unlabeled MEK5, 100 = vehicle. binding response (% of control), % at 10 µM. hit rate 1.4% among 290,000. AID 1529, 2009;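 active = binding response more than 3 SD above or below the average of its plate-row segment, actives on both sides; inconclusive = wells at one plate position flagged as instrument error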;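 note: Alexa488 bead fluorescence after subtracting the streptavidin-only scavenger bead signal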
Rce1 inh: yeast Rce1p protease inhibitors, primary screen, biochemical, fluorescence, cell-free homogeneous. CAAX prenyl protease 2 (Saccharomyces cerevisiae (strain ATCC 204508 / S288c)), Q03530. yeast membranes, quenched prenylated peptide cleavage fluorescence. calls only. hit rate 0.27% among 290,000;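 active = fall in fluorescence gain of 50% or more versus controls, with final raw signal at or below 3038400; inconclusive = same 50% fall but final raw signal above 3038400; inactive = fall in fluorescence gain under 50%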
Target sequence (Q03530 whole entry, looked up): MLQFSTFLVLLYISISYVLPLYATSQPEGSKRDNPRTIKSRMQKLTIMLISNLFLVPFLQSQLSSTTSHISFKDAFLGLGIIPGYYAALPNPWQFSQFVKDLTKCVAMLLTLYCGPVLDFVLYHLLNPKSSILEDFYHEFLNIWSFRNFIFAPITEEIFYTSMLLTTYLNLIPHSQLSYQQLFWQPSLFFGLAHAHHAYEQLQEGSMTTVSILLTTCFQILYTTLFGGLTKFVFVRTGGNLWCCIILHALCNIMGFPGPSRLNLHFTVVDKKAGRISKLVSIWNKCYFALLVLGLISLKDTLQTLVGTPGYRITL
MEKK2 mut-MEK5: MEK5 binding signal on mutant MEKK2 PB1, primary screen, biochemical, multiplex bead flow cytometry, Alexa488-MEK5; Alexa488-MEK5 binding to MEKK2 mutant; percent response, % at 10 µM; hit rate 0.35% among 290,000; in the data active = percent response above about 24%, passing the limit was not always enough
MEKK2wt confirm: modulators of MEK5 binding to wildtype MEKK2, confirmation, biochemical, single concentration, multiplex bead flow cytometry. shares compounds with MEKK3 PB1 HTS. Alexa488-MEK5 binding to MEKK2 WT; actives lie on both sides. binding response (% of control), % at 10 µM. hit rate 2.4% among 5,900. AID 1892, 2009; in the data active = binding response below about 16% or above about 210%; inactive = in between
MEKK2mut confirm: mutant MEKK2 PB1-MEK5 binding signal retest – biochemical, single concentration, multiplex bead flow cytometry, confirmation; shares compounds with MEKK3 PB1 HTS; Alexa488-MEK5 binding to MEKK2 mutant; percent response, % at 10 µM; hit rate 2% among 5,900; in the data active = percent response mostly above about 71%, no sharp cut-off; inactive = mostly below about 38%;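 note: higher means compound restores mutant binding toward wildtype level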
MEKK3-MEK5 inh: MEKK3 wild-type PB1 binding to MEK5, inhibitors, confirmation, biochemical, bead multiplex flow cytometry, single concentration, wildtype | shares compounds with MEKK3 PB1 HTS | Alexa488-MEK5 binding to MEKK3; stronger effect = lower value | binding response (% of control), % at 10 µM | hit rate 1.8% among 5,900;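 active = binding response below 72% of control, or above a set upper limit, though filed actives all read lower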
Each line names hits and unclear results; the compound was inactive in the other large screens (follow-up assays come after a bar, where shown); [ ] = remark or other dose. An excerpt weighted towards active compounds, which were near 2.5% of everything screened.

Cc1onc(-c2ccccc2Cl)c1C(=O)NCc1ccc2c(c1)cc(C)n2C	MEKK2wt PB1 HTS 43.0[inhibitor], MEKK3 PB1 HTS 59.0[inhibitor] | MEKK2wt confirm inactive | MEKK2mut confirm inactive | MEKK3-MEK5 inh inactive
CCCn1c(O)c(/C=C2\C=NN=C2c2ccccc2)sc1=S	none
O=C(Oc1ccc(Cl)cc1)N1CCCCC1	none (no result: Rce1 inh)
Cc1ccc(C(=O)CC(C(=O)O)n2cnc([N+](=O)[O-])n2)cc1 (stereo not given)	MEKK3 PB1 HTS 49[inhibitor] | MEKK2wt confirm inactive | MEKK2mut confirm inactive | MEKK3-MEK5 inh inactive
O=C(Nc1ccccc1)c1cccc(C(F)(F)F)c1	MEKK3 PB1 HTS 144.0 | MEKK2wt confirm inactive | MEKK2mut confirm inactive | MEKK3-MEK5 inh inactive
Cc1ccc(S(=O)(=O)NCc2ccc3c(c2)cc(C)n3C)cc1	MEKK2wt PB1 HTS 51.0[inhibitor], MEKK3 PB1 HTS 71.0[inhibitor] | MEKK2wt confirm inactive | MEKK2mut confirm inactive | MEKK3-MEK5 inh inactive
Cc1cc(C)n2nc(C(=O)NN=Cc3ccco3)nc2n1	none (no result: MEKK2wt PB1 HTS, T cell modulator, MEKK3 PB1 HTS, Rce1 inh, MEKK2 mut-MEK5)
Cc1ccc(C)n1-c1ccc(-c2ccnc(N)n2)cc1	MEKK3 PB1 HTS 147 (no result: T cell modulator, Rce1 inh) | MEKK2wt confirm inactive | MEKK2mut confirm inactive | MEKK3-MEK5 inh inactive
COC(=O)c1ccccc1NC(=O)C1CC(=O)N(c2ccc(C)c(C)c2)C1 (stereo not given)	MEKK3 PB1 HTS 131 (no result: Rce1 inh) | MEKK2wt confirm inactive | MEKK2mut confirm inactive | MEKK3-MEK5 inh inactive
CCOc1cc2[nH]c(=S)n(Cc3ccc(C(=O)NCC(OC)OC)cc3)c(=O)c2cc1OCC	none
O=S(=O)(N=Cc1c(O)ccc2ccccc12)c1cccs1	none (no result: MEKK2wt PB1 HTS, T cell modulator, MEKK3 PB1 HTS, Rce1 inh, MEKK2 mut-MEK5)
Cc1ccc(S(=O)(=O)n2c3ccc(Cl)cc3c3nc(C)sc32)cc1	MEKK3 PB1 HTS 150 (no result: T cell modulator) | MEKK2wt confirm inactive | MEKK2mut confirm inactive | MEKK3-MEK5 inh inactive
O=C(Nc1cccc(C(F)(F)F)c1)N1CCC(c2nc(-c3ccc(F)cc3)no2)CC1	MEKK2wt PB1 HTS 173 (no result: T cell modulator) | MEKK2wt confirm inactive | MEKK2mut confirm inactive | MEKK3-MEK5 inh inactive
COc1ccc2[nH]c3c(=O)n(N)c(C)nc3c2c1	MEKK3 PB1 HTS 136.0 | MEKK2wt confirm inactive | MEKK2mut confirm inactive | MEKK3-MEK5 inh inactive
Cc1ccc(-c2nc3ncccn3c2NC2CCCC2)o1	none
O=C(O)c1ccccc1NC1CCCCC1NS(=O)(=O)c1ccccc1 (stereo not given)	none (no result: T cell modulator)
C[C@@H](CN1C2=NC[C@H](Cc3ccc(O)cc3)N2C[C@H]1Cc1ccc(O)cc1)NC(=O)CCC1CCCCC1	MEKK2wt PB1 HTS 141 | MEKK2wt confirm inactive | MEKK2mut confirm inactive | MEKK3-MEK5 inh inactive
CCOc1cc(C=NO)cc(Br)c1OCc1ccc(Cl)cc1	none (no result: MEKK2wt PB1 HTS, T cell modulator, MEKK3 PB1 HTS, Rce1 inh, MEKK2 mut-MEK5)
CC(C)CCNC(=O)/C=C/c1ccc(Br)cc1	MEKK2wt PB1 HTS 2.0[inhibitor], MEKK3 PB1 HTS 2.0[inhibitor] | MEKK2wt confirm inactive | MEKK2mut confirm inactive | MEKK3-MEK5 inh inactive
CC(C)NC(=O)CC(=O)NN=Cc1ccccc1C(=O)O	none (no result: MEKK2wt PB1 HTS, T cell modulator, MEKK3 PB1 HTS, Rce1 inh, MEKK2 mut-MEK5)
